From PubChem BioAssay
HePTP inh = inhibitors of human HePTP phosphatase, primary screen, biochemical, absorbance, leukemia target; Tyrosine-protein phosphatase non-receptor type 7 (Homo sapiens), P35236; recombinant HePTP phosphatase activity, OD absorbance; inhibition, % at 20 µM; hit rate 0.64% among 110,000; AID 521, 2006; in the data active = inhibition above about 50%
MKP-1 inh = MKP-1 phosphatase inhibitors, primary screen, biochemical, in vitro; Dual specificity protein phosphatase 1 (Homo sapiens), P28562; hit rate 0.15% among 65,000; recombinant MKP-1, OMFP hydrolysis fluorescence; inhibition, %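 (compounds tested at a single concentration somewhere between 10 and 100 µM)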;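 active = inhibition above about 50%, limit read from the data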
tolC growth inh = growth inhibitors of E. coli tolC mutant, primary screen, strain BW25113 ΔtolC::kan, 384-well; OD615; growth inhibition, % at 10 µM (by protocol); hit rate 2.2% among 65,000; AID 573, 2007;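 active = growth inhibition at or above a cutoff equal to the mean over every tested compound plus 3 SD, cut at about 60% in these data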;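 note: growth measured after 20 h incubation at 37 °C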
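Test system – E. coli BW25113 ΔtolC::kan, tolC deletion mutant strain · Detection – OD at 615 nm · Buffer or medium – LB with kanamycin 50 µg/mL · Times – 20 h compound exposure of bacteria at 37 °C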
MMP-13 inhibitor = human MMP13 inhibitors, primary screen, biochemical, FRET peptide cleavage; Collagenase 3 (Homo sapiens), P45452; MMP-13 fTHP FRET cleavage, Mca fluorescence; inhibition, % at 4 µM; hit rate 0.07% among 65,000; AID 570, 2006;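 active = inhibition above the mean of compound-free control plate wells plus 3 SD, cut at about 14% in these data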
Cdc25B inh = inhibitors of Cdc25B phosphatase catalytic domain, primary screen, biochemical, OMFP fluorescence; recombinant Cdc25B, OMFP fluorescence Ex485/Em525; M-phase inducer phosphatase 2 (Homo sapiens), P30305; hit rate 0.1% among 65,000; inhibition, %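 (compounds tested at 10 µM final in the well)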; AID 368, 2006; in the data active = inhibition above about 50%
Target sequence (P30305 whole entry, looked up, the tested form may be a part): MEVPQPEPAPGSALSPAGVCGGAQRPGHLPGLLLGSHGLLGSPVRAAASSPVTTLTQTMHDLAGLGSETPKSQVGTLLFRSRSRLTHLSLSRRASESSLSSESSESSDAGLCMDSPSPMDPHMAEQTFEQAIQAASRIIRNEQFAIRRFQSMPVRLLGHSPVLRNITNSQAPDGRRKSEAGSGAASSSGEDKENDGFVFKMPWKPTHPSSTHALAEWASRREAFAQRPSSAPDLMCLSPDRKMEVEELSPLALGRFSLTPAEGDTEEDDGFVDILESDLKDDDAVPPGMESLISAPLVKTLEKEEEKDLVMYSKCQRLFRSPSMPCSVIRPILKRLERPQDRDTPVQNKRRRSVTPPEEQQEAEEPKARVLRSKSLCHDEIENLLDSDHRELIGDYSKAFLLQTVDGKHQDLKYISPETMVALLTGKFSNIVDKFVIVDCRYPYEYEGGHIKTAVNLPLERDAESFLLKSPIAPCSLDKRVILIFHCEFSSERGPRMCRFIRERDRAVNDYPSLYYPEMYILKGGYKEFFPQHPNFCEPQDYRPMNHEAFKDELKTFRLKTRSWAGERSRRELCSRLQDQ
Ecoli WT expand = growth inhibitors of wild-type E. coli, primary screen, strain BW25113, expanded library, OD600; OD600 absorbance; growth inhibition, % at 100 µM; hit rate 0.15% among 98,000;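 active = growth inhibition above about 50% at one test dose, limit read from the data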;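 note: growth measured after 20 h incubation at 37 °C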
Each line names hits and unclear results; the compound was inactive in the other large screens. The entries come from a sample that favours hits as a whole.

O=C(/C=C\c1ccccc1)Nc1ccc2nn(-c3ccc(F)cc3)nc2c1	HePTP inh 61 (no result: MKP-1 inh, tolC growth inh, MMP-13 inhibitor, Cdc25B inh, Ecoli WT expand)
Cc1c(C(=O)N2CCCCC2)oc2ccc(S(=O)(=O)N3CC(C)CC(C)C3)cc12 (centres undefined)	tolC growth inh 91
Oc1cccnc1-c1ccccc1	none (no result: MKP-1 inh, tolC growth inh, MMP-13 inhibitor, Cdc25B inh, Ecoli WT expand)
Cc1nc(=O)c(-c2ccccc2)c(C)n1-c1ccc(OCC(=O)O)cc1	none (no result: MKP-1 inh, tolC growth inh, MMP-13 inhibitor, Cdc25B inh, Ecoli WT expand)
Fc1ccc(OCCOCCOc2ncnc3ccccc23)cc1	none (no result: MKP-1 inh, tolC growth inh, MMP-13 inhibitor, Cdc25B inh, Ecoli WT expand)
Cc1ccc(C(=O)N/C(=C\c2cccs2)C(=O)NCC(C)C)cc1	none (no result: MKP-1 inh, tolC growth inh, MMP-13 inhibitor, Cdc25B inh, Ecoli WT expand)
O=C1N=c2ccccc2=C1c1sc(=S)[nH]c1O	HePTP inh 70 (no result: MKP-1 inh, tolC growth inh, MMP-13 inhibitor, Cdc25B inh, Ecoli WT expand)
C=CCn1c(-c2ccccc2)c(NC(=O)c2ccccc2)sc1=Nc1cccc(Cl)c1	none (no result: MKP-1 inh, tolC growth inh, MMP-13 inhibitor, Cdc25B inh, Ecoli WT expand)
Cc1noc(C)c1COC(=O)c1cc(=O)[nH]c2ccccc12	none
CC(C)(C)c1csc(NC(=O)c2ccc(Cl)s2)n1	tolC growth inh 100 (no result: HePTP inh)
CC(=O)C(=Nc1ccc(C)cc1C)NNc1cc(C(N)=O)c(Cl)cc1Cl	none (no result: MKP-1 inh, tolC growth inh, MMP-13 inhibitor, Cdc25B inh, Ecoli WT expand)
CC1CCCN(S(=O)(=O)c2ccc(NC(=O)Cn3nnc(-c4ccccc4F)n3)cc2)C1 (centres undefined)	tolC growth inh 64
Cc1ncc(-c2ccc(Br)cc2)cn1	none (no result: MKP-1 inh, tolC growth inh, MMP-13 inhibitor, Cdc25B inh, Ecoli WT expand)
CCOC(=O)c1sc2nc(CC(=O)OC)nc(N3CCN(c4ccccn4)CC3)c2c1C	tolC growth inh 66
Cc1ccc(-c2nnc3sc(CCc4ccccc4)nn23)cc1	tolC growth inh 67
COC(=O)c1ccc(C(=O)OC)c(NC(=O)COc2cccc(Cl)c2)c1	none (no result: MKP-1 inh, tolC growth inh, MMP-13 inhibitor, Cdc25B inh, Ecoli WT expand)
Cc1ccc(C)n1-c1ccc(SCC(=O)O)cc1	HePTP inh 103 (no result: MKP-1 inh, tolC growth inh, MMP-13 inhibitor, Cdc25B inh, Ecoli WT expand)
CCC(Nc1ccccc1)C(=O)N/N=C/c1cc([N+](=O)[O-])ccc1O (centres undefined)	none (no result: MKP-1 inh, tolC growth inh, MMP-13 inhibitor, Cdc25B inh, Ecoli WT expand)
Cc1ccccc1Cn1c(NC(=O)c2ccc(Cl)cc2)nc2ccccc21	none (no result: MKP-1 inh, tolC growth inh, MMP-13 inhibitor, Cdc25B inh, Ecoli WT expand)
CCc1nnc(NC(=O)c2ccc(S(=O)(=O)N3CCCCC3C)cc2)s1 (centres undefined)	none
O=C(/C=C/c1ccco1)Nc1cccc([N+](=O)[O-])c1	HePTP inh 62 (no result: MKP-1 inh, tolC growth inh, MMP-13 inhibitor, Cdc25B inh, Ecoli WT expand)
O=C(Nc1nc(-c2cccs2)cs1)c1ccc(Cl)s1	tolC growth inh 96
COc1cc(C(=O)Nc2nc(C)c(C)s2)cc(OC)c1OC	none (no result: MKP-1 inh, tolC growth inh, MMP-13 inhibitor, Cdc25B inh, Ecoli WT expand)
O=c1cc(-c2ccccc2)[nH]n1-c1nc2ccccc2[nH]1	Ecoli WT expand 55 (no result: tolC growth inh)
CN(C)c1ccc(/C=N/n2ncc3ccccc32)cc1	tolC growth inh 62
O=c1[nH]c2ccccc2nc1N1CCOCC1	none (no result: HePTP inh, MKP-1 inh, tolC growth inh, MMP-13 inhibitor, Cdc25B inh)
Cc1noc(C)c1COC(=O)c1cc(C)n(-c2ccccc2)c1C	tolC growth inh 93
Cc1c(C)c2ccc(OCC(=O)O)cc2oc1=O	none (no result: MKP-1 inh, tolC growth inh, MMP-13 inhibitor, Cdc25B inh, Ecoli WT expand)
O=C(CCc1ccccc1)Nc1nnc(-c2cccs2)o1	none
O=C(/C=C/c1ccccc1)Nc1ccccc1C#Cc1ccccc1	none (no result: MKP-1 inh, tolC growth inh, MMP-13 inhibitor, Cdc25B inh, Ecoli WT expand)
CCC(C(=O)Nc1ccccc1OC)n1c(C(=O)OC)cc2ccsc21 (centres undefined)	tolC growth inh 71
O=C(Nc1nnc(-c2ccccc2Cl)o1)c1cccnc1	tolC growth inh 70
COc1ccc(/C=C2\SC(=O)N(CCC(=O)N3CCOCC3)C2=O)cc1OC	HePTP inh 104 (no result: MKP-1 inh, tolC growth inh, MMP-13 inhibitor, Cdc25B inh, Ecoli WT expand)
O=C(/C=C/c1ccco1)NCCCCNC(=O)/C=C/c1ccco1	HePTP inh 103 (no result: MKP-1 inh, tolC growth inh, MMP-13 inhibitor, Cdc25B inh, Ecoli WT expand)
CC(=O)Nc1nc2ccccc2n1Cc1ccccc1C	tolC growth inh 98
Cc1cc(C(=O)OCc2nnc(-c3ccccc3)o2)c(C)n1-c1ccccc1	tolC growth inh 63
CC1CCN(S(=O)(=O)c2ccc3c(c2)c(=O)c(C(=O)NC2CCCC2)cn3C)CC1	MKP-1 inh 50
